Bioassay records from PubChem.
Hck Nef HTS = inhibitors of Nef-activated human Hck kinase, primary screen, biochemical, Z-Lyte FRET, 384-well, Hck-YEEI; Recombinant Hck-YEEI plus Nef, Z-Lyte FRET kinase assay; inhibition, % at 20 µM; AID 463187, 2010; actives 0.68% (n = 220,000);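 active = Hck-Nef kinase inhibition above about 50%, limit read from the data; inactive = inhibition below that limit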;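 note: 0% = DMSO with Hck plus Nef and 100% = Hck alone without Nef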
Runt-SMMHC FRET = inhibitors of RUNX1 Runt–CBFb-SMMHC binding, primary screen, biochemical, FRET, Cerulean-Runt, Venus-CBFb-SMMHC, uHTS. actives 0.74% (n = 220,000). AID 1434, 2008. Cerulean-Runt/Venus-CBFb-SMMHC FRET ratio 530/480, 1 h. Runt-related transcription factor 1 (Homo sapiens) + Core-binding factor subunit beta …. inhibition, % at 20 µM;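 active = mean inhibition across duplicate retests at 20 µM reaching about 50%, limit read from the data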;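 note: 0% = DMSO wells and 100% = wells with excess untagged CBFb-SMMHC; inhibitors lower the FRET ratio by blocking Runt binding to CBFb-SMMHC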
Target sequence (Q01196 whole entry, looked up): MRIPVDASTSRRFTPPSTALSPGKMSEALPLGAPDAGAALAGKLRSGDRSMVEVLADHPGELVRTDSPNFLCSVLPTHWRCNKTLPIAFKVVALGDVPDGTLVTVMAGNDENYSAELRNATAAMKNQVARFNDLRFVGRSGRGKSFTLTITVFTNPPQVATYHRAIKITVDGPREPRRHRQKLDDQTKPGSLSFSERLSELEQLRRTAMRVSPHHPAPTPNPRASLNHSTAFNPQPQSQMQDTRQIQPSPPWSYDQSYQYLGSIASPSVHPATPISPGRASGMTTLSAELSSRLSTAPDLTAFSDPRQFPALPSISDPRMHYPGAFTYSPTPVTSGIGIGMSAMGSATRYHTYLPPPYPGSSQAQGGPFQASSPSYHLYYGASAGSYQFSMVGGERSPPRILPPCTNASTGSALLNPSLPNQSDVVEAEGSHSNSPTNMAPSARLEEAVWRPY
Target sequence (Q13951 whole entry, looked up): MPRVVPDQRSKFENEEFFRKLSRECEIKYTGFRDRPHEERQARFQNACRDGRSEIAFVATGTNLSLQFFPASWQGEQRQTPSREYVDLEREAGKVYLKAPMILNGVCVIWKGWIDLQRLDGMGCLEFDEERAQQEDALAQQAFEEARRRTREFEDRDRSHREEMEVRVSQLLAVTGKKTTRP
Runt-CBFb FRET = inhibitors of RUNX1 Runt–CBFb binding, primary screen, biochemical, FRET, Cerulean-Runt, Venus-CBFb, uHTS | actives 0.46% (n = 220,000) | Cerulean-Runt/Venus-CBFb FRET ratio 530/480, 1 h | AID 1496, 2009 | Runt-related transcription factor 1 (Homo sapiens) + Core-binding factor subunit beta … | inhibition, % at 20 µM;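 active = inhibition over about 50% at 20 µM in the single-dose screen, limit read from the data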;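 note: 0% = DMSO wells and 100% = excess unlabeled CBFb competitor control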
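Assay system: Cerulean-Runt domain / Medium: Tris 50 mM pH 7.5, KCl, K2SO4, 0.01% BSA / Timing: protein complex preformed 1 h, compound exposure 1 h, room temperature, dark / Measured by: FRET, excitation 422 nm, emission at 530 and 480 nm / Evaluation: loss of energy transfer signal / Control set: 5 µM unlabeled CBFb as full-inhibition high control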
RanGTP-Imp inh = inhibitors of RanGTP-importin-beta interaction, primary screen, biochemical, FRET, CFP-Ran, YFP-importin-beta, homogeneous; Ran GTPase (GTP-bound) - importin-beta complex; cell-free CFP-Ran/YFP-importin-beta FRET ratio; inhibition, % (test concentration not listed); actives 1.1% (n = 300,000); AID 2216, 2009;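 active = more than half of the replicate wells show a fall in the fluorescence ratio signal beyond about 16%, limit read from the data, passing the limit was not always enough; inconclusive = exactly half of the replicate wells pass the set limit; inactive = fewer than half of replicates pass the limit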;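 note: 0% = DMSO wells and 100% = Ran loaded with GDP instead of GTP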
The depositor's hits bear a star; ? = inconclusive; . = no result given. This is a sample that favours compounds with a hit; in the whole collection about 1.8% have one here.

SMILES | Hck Nef HTS | Runt-SMMHC FRET | Runt-CBFb FRET | RanGTP-Imp inh
COc1ccc(C(=O)CSc2nnc(CC(=O)Nc3ccccc3OC)n2C)cc1 | 3 | 2 | 0 | ?
CCN(CC)c1ccc(-c2nn3c(-c4cccnc4)nnc3s2)cc1 | 32 | 80* | 21 | 11
Cc1cc(C)c2nc(N3CCCN(C(=O)c4ccco4)CC3)c(C#N)cc2c1 | 15 | 70* | 13 | 89*
Cc1c(NC(=S)N/N=C/c2ccc(N(C)C)cc2)c(=O)n(-c2ccccc2)n1C | 42 | 62* | 24 | 8
COc1ccc2[nH]c3c(=O)n(/N=C/c4ccc(OC)c(CN5CCCC5)c4)c(C)nc3c2c1 | -9 | 2 | 1 | 2
CN1C(=O)Cc2cc(S(=O)(=O)N3CCOCC3)ccc21 | 0 | 3 | 0 | 39*
CCCCn1c(N)c(N(CCOC)C(=O)COC(=O)COc2c(C)cc(C)cc2C)c(=O)[nH]c1=O | . | . | . | -3
Cc1c(O)ccc2c(CC(=O)N[C@@H](Cc3ccc(O)cc3)C(=O)O)cc(=O)oc12 | . | . | . | 52*
COc1cc(C2SCC(=O)N2Cc2ccccc2)ccc1O (configuration not stated) | . | . | . | 17*
CC(=O)NCCN=Cc1sc2ccccc2c1O | 2 | 60* | 31 | 31*
O=C(Nc1cccc(Cl)c1)NC1CC2CCC(C1)N2Cc1ccco1 (configuration not stated) | -11 | -2 | 2 | 33*
CCCc1cc(-n2ccnc2)n2c(nc3ccccc32)c1C#N | 5 | 62* | 88* | ?
Cc1ccc(C(=O)Nc2cccc3ccccc23)cc1 | . | . | . | -2
c1cncc(-c2csc(-c3cccnc3)n2)c1 | . | . | . | 9
Cc1cccnc1NC(=O)C1CCCN1S(=O)(=O)c1ccc(Cl)cc1 (configuration not stated) | . | . | . | 0
N#CC(C#N)=C1C=C2C=C(N3CCOCC3)CCC2CC1 (configuration not stated) | 16 | 86* | 20 | -2
COc1ccc(OC)c(C2C3=C(CCCC3=O)Nc3c2c(=O)n(C)c(=O)n3C)c1 (configuration not stated) | 6 | 73* | 33 | 3
Cc1ccc(C)c(-n2c(-c3ccco3)n[nH]c2=S)c1 | . | . | . | 15*
CCC(C)Nc1nc(N)c([N+](=O)[O-])c(Nc2ccccc2OC)n1 (configuration not stated) | 22 | 3 | -4 | 5
CCN1C(=O)[C@H]2[C@@H](c3ccc(-c4ccc(OC)cc4)cc3)N3CCCC[C@@]3(C(=O)OC)[C@H]2C1=O | . | . | . | -4
Nc1cc(=O)[nH]c(SCC(=O)Nc2ccc(Oc3ccccc3)cc2)n1 | . | . | . | 32*
NC(=O)c1nsc(C(=O)N(CCc2ccccc2)C(C(=O)NC2CCCC2)c2ccco2)c1N (configuration not stated) | 0 | 6 | 4 | 89*
CC(=O)Nc1ccc(S(=O)(=O)c2c(N)n(CCN3CCOCC3)c3nc4ccccc4nc23)cc1 | 31 | 10 | 30 | -2
COc1ccc(CC(=O)Nc2nncs2)cc1OC | 3 | 83 | 89* | 3
CCC(C(=O)Nc1ccc([N+](=O)[O-])cn1)c1ccccc1 (configuration not stated) | . | . | . | -3
SMILES | Hck Nef HTS | Runt-SMMHC FRET | Runt-CBFb FRET | RanGTP-Imp inh
CCC(Cc1ccccc1)NC(=O)C1=C(C)C(=O)OC12CCC(C)CC2 (configuration not stated) | 19 | 0 | 1 | -1
Nc1ccc2c(c1)N=[N+]([O-])c1cc(N)ccc1C2 | 6 | -3 | 1 | 32*
COc1ccc(OC)c(CCNC(=O)CC2(CC3=NS(=O)(=O)c4ccccc4N3)CCCC2)c1 | . | . | . | -1
COC(=O)c1c(NC(=O)CN2CCN(S(=O)(=O)c3ccccc3)CC2)sc2c1CCC(C)C2 (configuration not stated) | 2 | -2 | 0 | 3
C/C(=N\NC(=O)Cc1c(Cl)cccc1Cl)c1cccnc1 | . | . | . | -4
CCN1CCN(C(=S)c2ccc(Br)cc2)CC1 | 1 | 54 | 45 | 1
CC(C)(C)c1ccc(C(=O)NNc2cc(N3CCCCC3)nc(N3CCCCC3)n2)cc1 | 1 | -4 | -10 | 5
CCCCn1c(=NC(=O)c2cccnc2)c(C#N)cc2c(=O)n3cccc(C)c3nc21 | 10 | 58* | 124* | 107*
COC(=O)CSc1nc(N2CCOCC2)c2c(c1C#N)CC(C)(C)N(C)C2 | 1 | 56* | 19 | 18*
CCN1CCc2c(sc(NC(=O)c3ccc(S(=O)(=O)N4CCOCC4)cc3)c2C(=O)OC)C1 | 4 | 14 | -1 | 3
COc1ccc(-c2c(C#N)c(N)nc3c2CCCC3)cc1OC | 10 | . | . | -2
CCOC(=O)c1cc2ccc3ccccc3c2oc1=O | . | . | . | 73*
Cc1c(Nc2c3c(c(C#N)c4nc5ccccc5n24)CCC3)c(=O)n(-c2ccccc2)n1C | 6 | 12 | 7 | .
CC(=O)N1CCc2c(sc(NC(=O)C3CCCN3S(=O)(=O)c3cccs3)c2C(N)=O)C1 (configuration not stated) | . | . | . | -6
Cn1c(C(=O)NCc2ccccn2)cc2c(=O)n3ccccc3nc21 | 43 | 97* | 27 | 9
Cc1ccc2nc(-c3ccccc3)c(-c3ccccc3)nc2c1 | 15 | 0 | -1 | -4
CCOC(=O)C(=CNc1cc(C)ccc1-n1cccc1)C(=O)OCC | 14 | -8 | 1 | 1
O=C(O)c1ccc(-c2ccc(/C=C3\NC(=O)N(Cc4ccc(Cl)cc4)C3=O)o2)cc1 | 18 | 84* | 98* | .
COC(=O)c1c(N(S(C)(=O)=O)S(C)(=O)=O)sc2c1CCN(c1ncc(C(F)(F)F)cc1Cl)C2 | 1 | 79* | 65* | 2
CCN(CC)C(=O)COc1ccc2c3c(c(=O)oc2c1C)CCCC3 | . | . | . | -4
C/C(=N\O)c1ncc(C(F)(F)F)cc1Cl | 4 | 4 | -1 | -1
COc1ccc(OC)c(CN2CCN(Cc3cc(=O)oc4cc(O)ccc34)CC2)c1 | . | . | . | 61*
CC(=O)Nc1c(S(=O)(=O)c2ccccc2)c2nc3ccccc3nc2n1Cc1ccccc1 | 6 | 73* | 20 | 23*
O=C(Nc1ccccc1)c1ccc(Br)c(S(=O)(=O)Nc2ccccn2)c1 | . | . | . | -3
CCOc1ccc2nc(NCCNC(=O)CC)c(C#N)cc2c1 | 7 | 95* | 10 | 2
N=c1oc2cc(O)ccc2cc1C(=O)Nc1ccc(Br)cc1 | . | . | . | 167*
CC(=O)Nc1ccc(S(=O)(=O)Nc2nc3ccccc3nc2Nc2ccccc2)cc1 | 3 | 4 | 3 | -1
CCOC(=O)c1c(S(=O)(=O)N2CCN(c3ccc(F)cc3)CC2)c(C)n(C)c1C | . | . | . | 3
O=C(/C=C/c1c[nH]c2ccccc12)c1cccc2ccccc12 | -1 | 8 | 20 | 17*
